From publication PMC11618456 (Nature Communications, 2024)

Columns and labels:
[1] = Metabolic stability in human liver microsomes; assay type: in vitro ADME; conditions: for Stability in HLM (% remaining) 30 min / Stability in HLM (% remaining) 60 min: 1 mg/mL HLM, 1 mM NADPH, 20 µM compound, mean ± SD
In short: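 Incubations in 1× PBS held 1 mg/mL HLM, 1 mM NADPH and 20 µM test compound at 37 °C for up to 60 min. Remaining compound was quantified by UPLC-QTOFMS, n = 3 per time point.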

Cytotoxicity MTT assay = assay type: cell-based; conditions: human, A549 cells, CC50, half-cytotoxic concentration, 72 h, MTT; mean ± SD (n ≥ 3)
Fech-mut mice [2] = test: EPP-associated phototoxicity in Fech-mut mice after light exposure; assay type: in vivo, mouse
in vitro = conditions: Fech-mut (BALB/c background), mouse, serum from Fech-mut mice treated with K31, oral, 100 mg/kg
[3] = Pharmacokinetics in WT mice after oral treatment; assay type: in vivo, mouse; conditions: 100 mg/kg po, Fig. 1d
WT mice = test: Sub-chronic study; assay type: in vivo, mouse; conditions: 100 mg/kg po, 23 days
In short: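 Male wild-type mice aged 8 weeks got vehicle or test compound 100 mg/kg orally for 23 days (n = 4 per group), weighed daily before dosing. On day 24, blood, liver, kidney and spleen were collected for organ/body weight ratios. Serum ALT, AST and ALP were measured by enzymatic kits, and liver histology was assessed.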

[4] = test system: PPIX in serum of Fech-mut mice; test: PPIX distribution in serum of Fech-mut mice; assay type: in vivo, mouse; conditions: 100 mg/kg po
ABCB1 = test: Effect on ABCB1; assay type: in vivo, mouse; conditions: WT mice, 100 mg/kg po pretreatment, paclitaxel as substrate
Fech-mut mice [5] = test: Safety after short-term treatment; assay type: in vivo, mouse; conditions: 100 mg/kg po, 5 days
A549 cells = test: Cytotoxicity MTT assay; assay type: cell-based; conditions: Table 1
ABCG2 = target: T1, ABCG2 (Mus musculus, UniProt Q7TMS5); test: PPIX efflux from RBCs of Fech-mut mice; assay type: cell-based; conditions: 10 µM, up to 3 h
T1 sequence (Q7TMS5 1-657): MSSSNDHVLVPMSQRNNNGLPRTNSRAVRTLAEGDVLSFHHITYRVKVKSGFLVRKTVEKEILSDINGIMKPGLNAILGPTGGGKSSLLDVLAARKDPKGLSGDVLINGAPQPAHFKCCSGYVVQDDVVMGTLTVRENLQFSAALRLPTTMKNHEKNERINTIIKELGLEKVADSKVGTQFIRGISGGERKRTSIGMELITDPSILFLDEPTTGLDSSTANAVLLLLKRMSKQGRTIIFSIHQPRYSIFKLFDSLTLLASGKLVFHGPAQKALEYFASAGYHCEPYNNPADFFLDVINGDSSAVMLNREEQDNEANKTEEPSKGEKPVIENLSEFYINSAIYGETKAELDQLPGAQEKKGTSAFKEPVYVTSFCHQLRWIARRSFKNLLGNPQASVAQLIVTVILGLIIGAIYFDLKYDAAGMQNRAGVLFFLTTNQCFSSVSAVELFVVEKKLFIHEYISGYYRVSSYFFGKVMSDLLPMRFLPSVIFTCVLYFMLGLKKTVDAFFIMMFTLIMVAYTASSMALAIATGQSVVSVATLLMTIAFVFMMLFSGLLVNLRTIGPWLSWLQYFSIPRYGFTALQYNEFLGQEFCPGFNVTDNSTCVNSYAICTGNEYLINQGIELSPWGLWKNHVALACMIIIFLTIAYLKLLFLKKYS
In short: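 Fech-mut mouse RBCs were cultured in phenol-red-free RPMI 1640 at 2 × 10^8 cells/well, 37 °C, gently shaken and light-protected, with or without 10 µM test compound for 1 or 3 h. Medium PPIX was read by fluorescence (ex 405 nm, em 630 nm) and expressed as % of RBC PPIX at time 0. n = 3 mice, duplicate incubations, mean ± SEM.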

For `COc1ccc2c3c([nH]c2c1)[C@H](CC(C)C)N1C(=O)[C@H](CC(=O)NCc2ccccc2)NC(=O)[C@@H]1C3` [K33], the “Stability in HLM (% remaining) 30 min” value [1] was 37 ± 3 % remaining, the “Stability in HLM (% remaining) 60 min” value [1] was 18 ± 1 % remaining and the CC50 at 72 h (Cytotoxicity MTT assay) was 31.1 ± 3.7 µM.
With `COc1ccc2c3c([nH]c2c1)[C@H](CC(C)C)N1C(=O)[C@H](CC(=O)NC(C)(C)C)NC(=O)[C@@H]1C3` [K3] the “Stability in HLM (% remaining) 30 min” value [1] was 74 ± 25 % remaining, the “Stability in HLM (% remaining) 60 min” value [1] was 60 ± 3 % remaining and the CC50 at 72 h (Cytotoxicity MTT assay) was 58.9 ± 5.3 µM.
With `COc1ccc2c3c([nH]c2c1)[C@H](CC(C)C)N1C(=O)[C@H](CC(=O)N2CCCCC2)NC(=O)[C@@H]1C3` [K25] the CC50 at 72 h (Cytotoxicity MTT assay) was 26.5 ± 2.5 µM.
For `COc1ccc2c3c([nH]c2c1)[C@H](CC(C)C)N1C(=O)[C@H](CC(=O)NC2CCCCC2)NC(=O)[C@@H]1C3` [K23], the “Stability in HLM (% remaining) 30 min” value [1] was 45 ± 2 % remaining, the “Stability in HLM (% remaining) 60 min” value [1] was 26 ± 2 % remaining and the CC50 at 72 h (Cytotoxicity MTT assay) was 46.6 ± 0.9 µM.
With `COc1ccc2c3c([nH]c2c1)[C@H](CC(C)C)N1C(=O)[C@H](CC(=O)NC(C)C)NC(=O)[C@@H]1C3` [K31] the “withdrawal test: phototoxicity after K31 withdrawal” value (Fech-mut mice [2]; 100 mg/kg po days 1-4, then withdrawn, light continued days 5-8) was “recurrence of light-triggered phototoxicity was observed in the skin of Fech-mut mice from the second day of K31 withdrawal”, the “oxidative stress and inflammation in the skin” value (Fech-mut mice [2]; 100 mg/kg po, light exposure, once daily for 5 days) was “attenuated oxidative stress and inflammation” and the “light-triggered phototoxicity (gross appearance of the skin)” value (Fech-mut mice [2]; 30 and 100 mg/kg po, once daily for 5 days, both sexes) was “significantly decreased”. The “histological changes of skin (missing epidermis, damaged subepidermal collagen)” value (Fech-mut mice [2]; po pretreatment, light exposure, H&E, Sirius Red) was “prevented”, the fraction unbound at 16 h (in vitro) was 0.0585 and the “Stability in HLM (% remaining) 30 min” value [1] was 65 ± 3 % remaining. The “Stability in HLM (% remaining) 60 min” value [1] was 49 ± 9 % remaining, the “metabolic stability (in words)” value ([1]; incubation with human liver microsomes, Fig. 1c) was “significantly improved” and the “pharmacokinetic profile after oral treatment (in words)” value [3] was “outstanding pharmacokinetic profiles”. The “biomarkers of liver toxicity (ALT, AST, ALP) (in words)” value (WT mice) was “did not alter”, the “growth (body weight gain) (in words)” value (WT mice) was “did not alter” and the “ratios of organ (liver, kidney, and spleen) to body weight (in words)” value (WT mice) was “did not alter”. For the same compound, the “PPIX in serum (in words)” value [4] was “significant decrease”, the “inhibitory effect on ABCB1” value (ABCB1) was “no inhibitory effect” and the “PPIX levels in the liver (in words)” value (Fech-mut mice [5]) was “did not alter”. The “liver damage, alanine aminotransaminase (in words)” value (Fech-mut mice [5]) was “did not potentiate liver damage”, the “mean corpuscular hemoglobin in blood (in words)” value (Fech-mut mice [5]) was “no significant impact” and the “total hemoglobin in blood (in words)” value (Fech-mut mice [5]) was “no significant impact”. For the same compound, the “morphological changes in the liver and kidney” value (Fech-mut mice [5]; H&E) was “did not cause morphological changes”, the CC50 at 72 h (Cytotoxicity MTT assay) was over 100 µM and the “cytotoxicity compared with other Ko143 analogs” value (A549 cells) was “less cytotoxic when compared to other Ko143 analogs”. The “PPIX release from the RBCs of Fech-mut mice (in words)” value (ABCG2) was “markedly decreased”.
